Results reported in ChEMBL document CHEMBL1806492, “Generation of 'Unnatural Natural Product' library and identification of a small molecule inhibitor of XIAP” (Bioorg Med Chem, 2011).
Active and inactive are the calls of the source. The rule behind the calls is not given here. Residues, ends and D or L forms follow the SMILES beside them. *: point of attachment. Cbz = O=C(OCc1ccccc1)*; CH2F = FC*

Experiments:
HeLa [1] = experiment: Induction of sensitization of human HeLa cells to camptothecin-induced apoptosis assessed as induction DNA fragmentation at 160 nM after 24 hrs by propidium iodide-staining based FACS assay; assay type: functional, cell-based
Method in brief: (§1)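 HeLa cells seeded at 1×10^5 cells/well and cultured overnight, then exposed to various concentrations of test compounds for 24 h. Nuclei stained with propidium iodide. Cell death measured by flow cytometry as DNA fragmentation, read as the sub-G1 population.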

HeLa [2] = experiment: Induction of sensitization of human HeLa cells to staurosporine-induced apoptosis assessed as induction DNA fragmentation at 160 nM after 24 hrs by propidium iodide-staining based FACS assay; assay type: functional, cell-based; method in brief: as §1
[3] = target: E3 ubiquitin-protein ligase XIAP (Homo sapiens) (UniProt P98170); experiment: Inhibition of human recombinant GST tagged XIAP expressed in Escherichia coli assessed as restoration of XIAP-mediated suppression of caspase-3 activity after 1 hrs using fluorogenic tetrapeptide Ac-DEVD-AFC substrate by caspase de-repression assay
Chain of E3 ubiquitin-protein ligase XIAP (Homo sapiens) (P98170 whole entry, the tested form may be a part): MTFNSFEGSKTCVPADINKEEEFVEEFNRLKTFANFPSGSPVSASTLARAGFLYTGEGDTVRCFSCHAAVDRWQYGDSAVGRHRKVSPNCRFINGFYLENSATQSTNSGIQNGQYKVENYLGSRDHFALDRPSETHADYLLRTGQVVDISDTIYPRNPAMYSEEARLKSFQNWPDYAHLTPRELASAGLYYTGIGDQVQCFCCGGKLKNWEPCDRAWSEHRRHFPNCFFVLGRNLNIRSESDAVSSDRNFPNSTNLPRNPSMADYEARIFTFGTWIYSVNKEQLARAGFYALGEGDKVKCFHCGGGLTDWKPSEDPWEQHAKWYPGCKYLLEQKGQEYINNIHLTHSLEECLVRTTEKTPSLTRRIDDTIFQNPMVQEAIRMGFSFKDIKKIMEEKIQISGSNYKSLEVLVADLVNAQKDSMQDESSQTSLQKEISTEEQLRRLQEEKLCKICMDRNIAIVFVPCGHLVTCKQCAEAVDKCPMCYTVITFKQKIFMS

Caspase-3 (Homo sapiens) = target: T1, Caspase-3 (Homo sapiens) (UniProt P42574); experiment: Effect on human caspase-3 activity at 10 uM in the absence of XIAP after 1 hrs using fluorogenic tetrapeptide Ac-DEVD-AFC as substrate
T1 sequence (whole entry): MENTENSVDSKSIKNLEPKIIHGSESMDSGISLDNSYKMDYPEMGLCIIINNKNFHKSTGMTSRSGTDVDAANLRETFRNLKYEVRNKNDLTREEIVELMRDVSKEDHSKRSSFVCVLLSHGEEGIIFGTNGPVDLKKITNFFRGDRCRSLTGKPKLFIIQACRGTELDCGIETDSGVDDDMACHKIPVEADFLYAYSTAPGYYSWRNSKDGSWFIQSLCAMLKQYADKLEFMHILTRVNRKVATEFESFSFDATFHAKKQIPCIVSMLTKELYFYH

[4] = target: E3 ubiquitin-protein ligase XIAP (Homo sapiens) (UniProt P98170); experiment: Inhibition of human GST-tagged XIAP binding to active human caspase-3 at 3 uM after 1 hrs by GST pull-down assay
HeLa [5] = experiment: Induction of sensitization of human HeLa cells to camptothecin-induced apoptosis assessed as induction DNA fragmentation at 10 uM after 24 hrs by propidium iodide-staining based FACS assay; assay type: functional, cell-based; method in brief: as §1
HeLa [6] = experiment: Induction of sensitization of human HeLa cells to staurosporine-induced apoptosis assessed as induction DNA fragmentation at 10 uM after 24 hrs by propidium iodide-staining based FACS assay; assay type: functional, cell-based; method in brief: as §1
[7] = target: Protein kinase C alpha type (Homo sapiens, UniProt P17252); experiment: Inhibition of [3H]PDBu binding to PKCalpha-C1A domain peptide
[8] = target: Protein kinase C beta type (Homo sapiens, UniProt P05771); experiment: Inhibition of [3H]PDBu binding to PKCbeta-C1A domain peptide
Chain of Protein kinase C beta type (P05771 whole entry, the tested form may be a part): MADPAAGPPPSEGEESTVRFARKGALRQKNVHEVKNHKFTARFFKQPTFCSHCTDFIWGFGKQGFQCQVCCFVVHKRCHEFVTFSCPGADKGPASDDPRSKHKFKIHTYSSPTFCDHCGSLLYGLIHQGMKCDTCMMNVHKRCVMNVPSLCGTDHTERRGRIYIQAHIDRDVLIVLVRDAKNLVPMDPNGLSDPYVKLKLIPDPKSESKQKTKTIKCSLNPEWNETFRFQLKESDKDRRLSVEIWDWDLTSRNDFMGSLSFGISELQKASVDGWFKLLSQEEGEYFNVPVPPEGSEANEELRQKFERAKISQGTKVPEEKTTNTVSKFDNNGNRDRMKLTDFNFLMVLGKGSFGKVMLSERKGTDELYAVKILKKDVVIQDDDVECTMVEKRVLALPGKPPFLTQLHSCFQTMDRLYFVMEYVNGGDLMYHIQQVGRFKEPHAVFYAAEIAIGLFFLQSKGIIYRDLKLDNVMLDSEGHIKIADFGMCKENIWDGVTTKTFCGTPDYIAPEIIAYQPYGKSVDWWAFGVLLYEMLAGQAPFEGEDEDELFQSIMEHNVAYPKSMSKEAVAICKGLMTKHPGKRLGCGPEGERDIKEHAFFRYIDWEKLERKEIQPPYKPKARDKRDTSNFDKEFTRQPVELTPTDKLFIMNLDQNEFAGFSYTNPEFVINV

[9] = target: Protein kinase C gamma type (Homo sapiens, UniProt P05129); experiment: Inhibition of [3H]PDBu binding to PKCgamma-C1A domain peptide
[10] = target: Protein kinase C delta type (Homo sapiens, UniProt Q05655); experiment: Inhibition of [3H]PDBu binding to PKCdelta-C1B domain peptide
Chain of Protein kinase C delta type (Q05655 whole entry, the tested form may be a part): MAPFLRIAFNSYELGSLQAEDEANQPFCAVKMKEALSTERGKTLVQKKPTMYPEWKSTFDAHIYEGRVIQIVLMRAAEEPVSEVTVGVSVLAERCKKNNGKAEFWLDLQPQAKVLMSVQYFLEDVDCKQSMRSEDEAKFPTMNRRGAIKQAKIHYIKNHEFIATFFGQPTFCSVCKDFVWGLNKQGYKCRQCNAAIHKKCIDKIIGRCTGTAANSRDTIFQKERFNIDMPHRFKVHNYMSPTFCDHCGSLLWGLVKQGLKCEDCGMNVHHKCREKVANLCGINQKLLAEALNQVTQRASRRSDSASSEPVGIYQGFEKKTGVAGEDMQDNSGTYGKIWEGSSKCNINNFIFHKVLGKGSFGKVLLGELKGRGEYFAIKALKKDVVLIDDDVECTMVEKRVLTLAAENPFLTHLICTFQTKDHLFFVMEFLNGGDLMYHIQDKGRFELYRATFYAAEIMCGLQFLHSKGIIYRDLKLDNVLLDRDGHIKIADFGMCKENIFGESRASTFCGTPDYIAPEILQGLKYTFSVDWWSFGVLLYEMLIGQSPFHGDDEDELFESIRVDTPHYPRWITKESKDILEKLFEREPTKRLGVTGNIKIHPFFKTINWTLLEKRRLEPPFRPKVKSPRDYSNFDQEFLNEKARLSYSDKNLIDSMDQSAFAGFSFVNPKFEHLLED

[11] = target: T2, Protein kinase C epsilon type (Homo sapiens, UniProt Q02156); experiment: Inhibition of [3H]PDBu binding to PKCepsilon-C1B domain peptide
T2 sequence (Q02156 whole entry): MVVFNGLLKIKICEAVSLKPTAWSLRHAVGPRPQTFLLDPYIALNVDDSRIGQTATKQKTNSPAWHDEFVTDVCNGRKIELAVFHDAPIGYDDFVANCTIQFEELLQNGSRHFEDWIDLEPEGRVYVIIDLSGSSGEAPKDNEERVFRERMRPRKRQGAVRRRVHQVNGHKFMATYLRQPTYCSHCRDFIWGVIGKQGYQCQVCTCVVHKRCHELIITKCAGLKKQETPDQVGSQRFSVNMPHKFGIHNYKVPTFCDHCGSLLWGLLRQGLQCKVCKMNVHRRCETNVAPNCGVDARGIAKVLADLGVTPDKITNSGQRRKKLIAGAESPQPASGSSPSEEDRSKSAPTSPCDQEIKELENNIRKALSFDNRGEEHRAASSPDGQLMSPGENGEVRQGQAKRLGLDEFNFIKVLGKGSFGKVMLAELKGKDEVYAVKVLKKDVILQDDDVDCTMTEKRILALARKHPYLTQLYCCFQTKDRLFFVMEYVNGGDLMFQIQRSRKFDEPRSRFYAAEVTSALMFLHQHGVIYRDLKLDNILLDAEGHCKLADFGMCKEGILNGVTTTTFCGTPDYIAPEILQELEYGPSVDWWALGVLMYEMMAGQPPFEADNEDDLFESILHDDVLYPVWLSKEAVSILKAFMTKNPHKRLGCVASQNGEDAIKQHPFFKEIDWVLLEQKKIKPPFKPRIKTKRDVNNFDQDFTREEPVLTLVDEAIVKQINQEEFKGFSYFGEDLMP

[12] = target: Protein kinase C eta type (Homo sapiens, UniProt P24723); experiment: Inhibition of [3H]PDBu binding to PKCeta-C1B domain peptide
Chain of Protein kinase C eta type (P24723 whole entry, the tested form may be a part): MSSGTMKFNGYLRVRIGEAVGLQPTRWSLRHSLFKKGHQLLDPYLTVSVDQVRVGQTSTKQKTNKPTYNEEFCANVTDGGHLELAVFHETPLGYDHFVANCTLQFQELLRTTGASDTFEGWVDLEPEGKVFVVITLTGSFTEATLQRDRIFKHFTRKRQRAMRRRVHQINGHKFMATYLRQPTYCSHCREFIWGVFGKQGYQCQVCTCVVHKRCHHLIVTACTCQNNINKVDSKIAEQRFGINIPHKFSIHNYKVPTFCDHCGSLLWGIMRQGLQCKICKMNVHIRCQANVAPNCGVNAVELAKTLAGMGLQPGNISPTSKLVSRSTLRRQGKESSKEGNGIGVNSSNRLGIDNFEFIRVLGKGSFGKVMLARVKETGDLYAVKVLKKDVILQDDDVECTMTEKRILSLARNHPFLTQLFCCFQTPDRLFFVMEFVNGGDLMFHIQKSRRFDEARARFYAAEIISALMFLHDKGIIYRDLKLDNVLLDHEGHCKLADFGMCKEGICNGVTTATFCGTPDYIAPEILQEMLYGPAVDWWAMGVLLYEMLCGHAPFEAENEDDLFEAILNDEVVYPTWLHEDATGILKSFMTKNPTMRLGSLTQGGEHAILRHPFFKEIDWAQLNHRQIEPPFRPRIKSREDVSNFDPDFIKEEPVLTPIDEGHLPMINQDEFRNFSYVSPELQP

HeLa [13] = experiment: Induction of sensitization of human HeLa cells to camptothecin-induced apoptosis at 10 uM after 48 hrs by trypan blue dye exclusion assay; assay type: functional, cell-based
Method in brief: (§2)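 HeLa cells seeded at 2×10^4 cells/well, cultured overnight, then exposed to test compounds at various concentrations for 48 h. Viable cells counted by trypan blue dye exclusion.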

HeLa [14] = experiment: Induction of sensitization of human HeLa cells to staurosporine-induced apoptosis at 10 uM after 48 hrs by trypan blue dye exclusion assay; assay type: functional, cell-based; method in brief: as §2
HeLa [15] = experiment: Suppression of camptothecin-induced apoptosis in human HeLa cells assessed as reduction in DNA fragmentation at 100 uM after 24 hrs by propidium iodide-staining based FACS assay; assay type: functional, cell-based
Method in brief: (§3)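 HeLa cells seeded at 1×10^5 cells/well, cultured overnight, treated with test compounds at various concentrations for 24 h. Nuclei stained with propidium iodide; cell death scored by flow cytometry as the sub-G1 (fragmented DNA) population.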

HeLa [16] = experiment: Suppression of staurosporine-induced apoptosis in human HeLa cells assessed as reduction in DNA fragmentation at 100 uM after 24 hrs by propidium iodide-staining based FACS assay; assay type: functional, cell-based; method in brief: as §3

For `CCCCCCCCCCCCCC(=O)O[C@@H]1[C@@H](C)[C@@]2(O)[C@@H](C=C(CO)C[C@]3(O)C(=O)C(C)=C[C@@H]23)[C@@H]2C(C)(C)[C@]12OC(C)=O`, the Activity (HeLa [1]) was “inactive” and the Activity (HeLa [2]) was “inactive”.
With `C=C[C@]1(C)CC[C@@](C)(C(C)C)c2cc3c4c(c[nH]c4c21)C[C@@H](CO)NC(=O)[C@H](C(C)C)N3C` the inhibition [3] was “inactive”, the Activity (Caspase-3 (Homo sapiens)) was “Active” and the inhibition [4] was “inactive”. For the same compound, the Activity (HeLa [5]) was “inactive” and the Activity (HeLa [6]) was “inactive”.
`C=C[C@@]1(C)CC[C@](C)(C(C)C)c2cc3c4c(c[nH]c4c21)CC(=O)NC(=O)[C@H](C(C)C)N3C` was tested, and the inhibition [3] was “Active”, the inhibition (Caspase-3 (Homo sapiens)) was “inactive” and the inhibition [4] was “Active”. The Ki [7] was 600 nM, the Ki [8] was 730 nM and the Ki [9] was 660 nM. It also gave a Ki [10] of 87 nM, a Ki [11] of 480 nM and a Ki [12] of 360 nM. For the same compound, the Activity (HeLa [13]) was “Active”, the Activity (HeLa [5]) was “Active” and the Activity (HeLa [6]) was “Active”. The Activity (HeLa [14]) was “Active”.
`COC(=O)C[C@H](NC(=O)[C@H](C)NC(=O)[C@@H](NC(=O)OCc1ccccc1)C(C)C)C(=O)CF` (Cbz-Val-Ala-Asp(OMe)-CH2F) was tested, and the Activity (HeLa [15]) was “inactive” and the Activity (HeLa [16]) was “inactive”.
